Each block holds one compound with its values, some of them ahead of it. Calls of active or inactive are those of the source. No cut-off for these calls is given here.
Key:
[1] = biological target: Signal transducer and activator of transcription 3 (Homo sapiens) (UniProt P40763); assay: Inhibition of STAT3 transcriptional activity in human oncostatin M-stimulated HeLa cells at 10 uM after 24 hrs by luciferase reporter gene assay; type: cell-based
How it was run: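 HeLa cells carrying a STAT3-luciferase reporter pretreated with DMSO or compound (10 µM) for 24 h, stimulated with oncostatin M 10 ng/mL for 5 h, then luciferase reporter activity measured.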

[2] = biological target: Signal transducer and activator of transcription 3 (Homo sapiens) (UniProt P40763); assay: Inhibition of STAT3 phosphorylation in human MCF10A cells transformed with H-ras at 10 uM after 24 hrs by Western blot analysis; type: cell-based; details: MCF-10A
How it was run: (§1)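 Immunoblot of STAT3 phosphorylation in MCF10A-ras cells after 24 h treatment at 5 and 10 µM (analogs at 10 µM). In a thiol-reducing arm, cells got 0.5 mM DTT for 1 h before 10 µM compound for 24 h.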

[3] = biological target: Signal transducer and activator of transcription 3 (Homo sapiens) (UniProt P40763); assay: Inhibition of STAT3 phosphorylation in human MCF10A cells transformed with H-ras at 1 to 10 uM after 24 hrs by Western blot analysis; type: cell-based; details: MCF-10A
How it was run: (§2)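 MCF10A-ras cells treated at the indicated concentrations for 24 h; lysates immunoblotted for p-STAT3, total STAT3 and p-STAT1.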

MCF7 = assay: Cytotoxicity against human MCF7 cells at 1 to 5 uM after 24 hrs; type: functional, cell-based
How it was run: (§3)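 MCF7 and MDA-MB-231 breast cancer cells treated at the indicated concentrations for 24 h; viability then assessed.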

[4] = Cytotoxicity against wild type human MCF10A cells at 2 uM after 24 hrs; type: cell-based; details: mcf-10a
How it was run: (§4)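 MCF10A and MCF10A-ras cells exposed to each inhibitor for 24 h, then cytotoxicity measured.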

MCF-10A = assay: Cytotoxicity against human MCF10A cells transformed with H-ras at 2 uM after 24 hrs; type: functional, cell-based; how it was run: as §4
[5] = biological target: T1, Signal transducer and activator of transcription 1-alpha/beta (Homo sapiens) (UniProt P42224); assay: Inhibition of STAT1 phosphorylation in human MCF10A cells transformed with H-ras at 1 to 10 uM after 24 hrs by Western blot analysis; type: cell-based; details: MCF-10A; how it was run: as §2
T1 sequence (whole entry): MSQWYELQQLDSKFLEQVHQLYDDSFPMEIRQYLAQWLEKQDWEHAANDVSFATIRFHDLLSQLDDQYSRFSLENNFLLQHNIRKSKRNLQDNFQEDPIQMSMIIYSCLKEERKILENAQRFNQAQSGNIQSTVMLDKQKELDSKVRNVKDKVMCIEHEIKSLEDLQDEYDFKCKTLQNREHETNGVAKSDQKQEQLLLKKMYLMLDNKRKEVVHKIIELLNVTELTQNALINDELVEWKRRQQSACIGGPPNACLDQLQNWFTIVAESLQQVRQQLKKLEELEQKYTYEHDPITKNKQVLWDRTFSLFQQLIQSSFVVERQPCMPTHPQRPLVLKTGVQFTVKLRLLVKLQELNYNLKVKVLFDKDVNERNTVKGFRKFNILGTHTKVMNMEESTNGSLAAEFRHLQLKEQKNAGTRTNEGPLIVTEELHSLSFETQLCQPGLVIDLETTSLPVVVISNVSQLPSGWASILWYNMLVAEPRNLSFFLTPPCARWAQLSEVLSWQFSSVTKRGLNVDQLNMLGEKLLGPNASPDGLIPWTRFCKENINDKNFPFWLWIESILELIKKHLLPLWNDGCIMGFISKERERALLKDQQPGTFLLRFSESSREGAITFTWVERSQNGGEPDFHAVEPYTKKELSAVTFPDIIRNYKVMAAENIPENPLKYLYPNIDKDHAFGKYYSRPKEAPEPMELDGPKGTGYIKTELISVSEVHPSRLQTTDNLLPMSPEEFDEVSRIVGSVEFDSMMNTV

MDA-MB-231 = assay: Cytotoxicity against human MDA-MB-231 cells at 1 to 5 uM after 24 hrs; type: functional, cell-based; how it was run: as §3
[6] = biological target: Signal transducer and activator of transcription 3 (Homo sapiens) (UniProt P40763); assay: Inhibition of STAT3 phosphorylation in human MCF10A cells transformed with H-ras at 5 to 10 uM after 24 hrs by Western blot analysis; type: cell-based; details: MCF-10A; how it was run: as §1
[7] = biological target: Signal transducer and activator of transcription 3 (Homo sapiens) (UniProt P40763); assay: Binding to STAT3 in human MCF10A cells transformed with H-ras at 5 to 30 uM after 24 hrs using HRP-streptavidin by Western blot analysis; details: MCF-10A

Signal transducer and activator of transcription 3 (Homo sapiens), sequence (P40763 whole entry): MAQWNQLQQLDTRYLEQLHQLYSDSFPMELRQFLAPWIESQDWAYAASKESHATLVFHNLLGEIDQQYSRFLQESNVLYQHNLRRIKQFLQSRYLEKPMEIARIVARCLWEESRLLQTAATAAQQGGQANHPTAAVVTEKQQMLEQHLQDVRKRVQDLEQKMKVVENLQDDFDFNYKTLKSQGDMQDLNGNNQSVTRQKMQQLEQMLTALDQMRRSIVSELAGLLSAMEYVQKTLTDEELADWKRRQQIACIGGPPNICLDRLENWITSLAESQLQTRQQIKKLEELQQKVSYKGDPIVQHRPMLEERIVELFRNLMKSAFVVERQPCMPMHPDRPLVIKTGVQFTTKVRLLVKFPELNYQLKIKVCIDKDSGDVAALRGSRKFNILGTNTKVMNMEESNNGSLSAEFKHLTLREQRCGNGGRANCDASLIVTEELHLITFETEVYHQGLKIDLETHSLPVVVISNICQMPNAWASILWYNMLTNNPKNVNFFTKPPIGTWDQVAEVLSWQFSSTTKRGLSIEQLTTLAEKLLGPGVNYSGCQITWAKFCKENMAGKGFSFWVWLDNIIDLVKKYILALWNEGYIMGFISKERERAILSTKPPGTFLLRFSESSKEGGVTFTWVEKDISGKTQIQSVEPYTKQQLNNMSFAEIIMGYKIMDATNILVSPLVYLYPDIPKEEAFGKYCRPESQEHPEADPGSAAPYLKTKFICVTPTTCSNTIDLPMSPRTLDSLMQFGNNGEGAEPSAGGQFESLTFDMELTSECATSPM

SMILES: C=C(c1ccc(OC)c(OC)c1)C(O)c1ccc2c(c1OC)C=CC(C)(C)O2 (centres undefined)
inhibition [1]: inactive

SMILES: C=C(C(=O)c1ccc2c(c1OC)C=CC(C)(C)O2)c1ccc(OC)c(OC)c1
inhibition [3]: Active
Activity (MCF7): Active
Activity [4]: Non-toxic
Activity (MCF-10A): Active
inhibition [1]: Active
inhibition [5]: inactive
Activity (MDA-MB-231): Active
inhibition [6]: Active

SMILES: C=C(C(=O)c1ccc2c(c1OC)C=CC(C)(C)O2)c1ccc(OC/C=C/CNC(=O)CCCC[C@@H]2SC[C@@H]3NC(=O)N[C@@H]32)c(OC)c1
binding [7]: Active

Further lines, results first:

inhibition [2]: inactive
inhibition [1]: inactive
SMILES: COc1ccc(C(C)C(=O)c2ccc3c(c2OC)C=CC(C)(C)O3)cc1OC (centres undefined)

inhibition [2]: inactive
inhibition [1]: inactive
SMILES: COc1ccc(CC(=O)c2ccc3c(c2OC)C=CC(C)(C)O3)cc1OC
